Variants at the floor of the assay were thinned out.
B1: tRNA (parent)
chain: GUUCCGUUGGCGUAAUGGUAACGCGUCUCCCUCCUAAGGAGAAGACUGCGGGUUCGAGUCCCGUACGGAACG

Variants of: B1
Experiment: yeast fitness relative to wild type (ratio to wild type); higher = fitter; tRNA-Arg(CCU), competitive growth, 37 C, YPD
In short: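 Gene amplicons from the start population and from each of six end populations were read by 100-nucleotide paired-end sequencing. Those end populations came from pooled Saccharomyces cerevisiae strains carrying tRNA-Arg(CCU) gene variants at the native locus, competed in YPD at 37°C for 24 hours. Fitness relative to wild type was worked out from changes in genotype frequencies. Genotypes needed ≥ 100 starting reads, and estimates < 0.5 were set to 0.5.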

| Variant | yeast fitness |
| --- | --- |
| U13C A14G G56C | ≤ 0.5 |
| U13A U28C G58C A69U | 0.7 |
| U13A G23C C61A C62A | 0.726 |
| U13C C31U G41C C61U | 0.53 |
| U13C C31G C33A C66A | ≤ 0.5 |
| U13C A37G C60A A65U | ≤ 0.5 |
| U13C G38A | 0.708 |
| U13A G39C | 0.779 |
| U13A U28C C60G C66G | 0.6 |
| U13C A43G | 0.984 |
| U13A C33A A36U G68C | ≤ 0.5 |
| U13A C61U A65G | 0.71 |
| U13A G50U | 0.838 |
| U13C A14C C34U G38C G51A A57C C66U | ≤ 0.5 |
| U13C C29U | 0.831 |
| U13C C22G C27A G51C A70U | ≤ 0.5 |
| U13C A40U | 1.03 |
| U13A G18C C27U A40G G41A A45U | ≤ 0.5 |
| U13A U28C C33G G38A U64G | ≤ 0.5 |
| U13A U54A | 0.622 |
| U13A C33A U54C | ≤ 0.5 |
| U13C G18A G41A C62G A65U | 0.619 |
| U13A G41A U64C A70G | ≤ 0.5 |
| U13A G23C A70C | 0.667 |

| Variant | yeast fitness |
| --- | --- |
| U13A C33U A45C C46G A69U | 0.579 |
| U13A U26G C30G C49G | 0.501 |
| U13A U19G C49U | 0.625 |
| U13C G23A C29G A45U C62U | ≤ 0.5 |
| U13C C34U | 0.668 |
| U13C G38A A70U | 0.525 |
| U13C A21G C31G | 0.754 |
| U13C C27U C55A A69U | ≤ 0.5 |
| U13C A45C G50U | ≤ 0.5 |
| U13C C29A A37U C49A | ≤ 0.5 |
| U13C C49G U53C A57C | ≤ 0.5 |
| U13C C34G C62U | ≤ 0.5 |
| U13A C61G A70G | 0.6 |
| U13C C31U U54C G58C C61A A69U | ≤ 0.5 |
| U13C C27U A37C | ≤ 0.5 |
| U13C A21G U35A C55U A65G | ≤ 0.5 |
| U13A C61A G68A | ≤ 0.5 |
| U13A U28A U47G C62U A65U | ≤ 0.5 |
| U13A G23A G67C | 0.535 |
| U13A C46A A69C | 0.722 |
| U13A G18C A36G G41C U47A | ≤ 0.5 |
| U13A C33G U54A U59A | ≤ 0.5 |
| U13A C55U G58A U59C C62U | ≤ 0.5 |
| U13C C27G A37U C60A | 0.727 |

| Variant | yeast fitness |
| --- | --- |
| U13A C46A | 0.979 |
| U13C G38C A40U C49A C66A | ≤ 0.5 |
| U13A G23C U32G C49U A69U | ≤ 0.5 |
| U13A G17C C31A | 0.623 |
| U13C C22A C24A | ≤ 0.5 |
| U13A G41A G48A U53C | ≤ 0.5 |
| U13A C60G G67A | ≤ 0.5 |
| U13A G51C | 0.58 |
| U13C C24G C60G | ≤ 0.5 |
| U13C C66A | 0.556 |
| U13C C66G | 0.742 |
| U13A U28C U64A | 0.718 |
| U13A U47C | 0.774 |
| U13A U47A | 0.872 |
| U13C C61A G67A | ≤ 0.5 |
| U13C A14U G41C | 0.603 |
| U13C G18A | 0.843 |
| U13C C30G | 0.578 |
| U13C C30A | 0.825 |
| U13C G25C | 0.996 |
| U13C G25A | 0.902 |
| U13A G18C A36G G41C A65C | 0.544 |
| U13C C29A C33G U35C G51A | 0.503 |
| U13C C29U G56C | ≤ 0.5 |

| Variant | yeast fitness |
| --- | --- |
| U13C G44A A69U | 0.696 |
| U13C A20G C49U C66U A70C | ≤ 0.5 |
| U13C A36U G51C | ≤ 0.5 |
| U13C A14G A42C C62G | ≤ 0.5 |
| U13A U16A C49A C61U C62G | ≤ 0.5 |
| U13C C61G | 0.609 |
| U13C C62A | 0.68 |
| U13C C62U | 1.01 |
| U13C A45U A57G | ≤ 0.5 |
| U13C A14G C31U | 0.824 |
| U13A C61A | 0.706 |
| U13A C61U | 0.786 |
| U13A C61A C62U C66U | ≤ 0.5 |
| U13C C22U G38C A70U | ≤ 0.5 |
| U13A U28C C60A | 0.551 |
| U13A C34U | 0.58 |
| U13C A37U A42U C66A A69C | ≤ 0.5 |
| U13A C46A U64C | 0.609 |
| U13C A42U U47C G51A A70C | ≤ 0.5 |
| U13A G17A | 0.764 |
| U13C A40C C66A | 0.567 |
| U13A C33G | 0.741 |
| U13C C31G U47G U53G C61U G68A | 0.591 |
| U13A U54C C62U | 0.679 |

| Variant | yeast fitness |
| --- | --- |
| U13C C31U A57G C60U U64A C66A A69C | ≤ 0.5 |
| U13C C55U | 0.837 |
| U13C A43G G52C | ≤ 0.5 |
| U13C C30U A40G C55A G63C A65C | ≤ 0.5 |
| U13C A57C | 0.67 |
| U13A G58C A69U | 1.04 |
| U13A G41C A42G G67A | ≤ 0.5 |
| U13C G38C A43C G51C G56C A69G | ≤ 0.5 |
| U13C A14C C60U C62U U64A | ≤ 0.5 |
| U13C A15U C61U A65C | ≤ 0.5 |
| U13A U19A C34U A42C A43U | ≤ 0.5 |
| U13C C31A G56C | 0.57 |
| U13C A40U A69U | 0.793 |
| U13C C60G A69C | ≤ 0.5 |
| U13C A45C G50U A57G | ≤ 0.5 |
| U13A U54C C62U G68C | ≤ 0.5 |
| U13C C22U G38C | ≤ 0.5 |
| U13A C34G U54A | 0.609 |
| U13A G58C C60U C66G | 0.574 |
| U13C A15G C22G | 0.571 |
| U13A G48C | 1.1 |
| U13A U28C G56A | 0.805 |
| U13C A43U C49U | 0.716 |
| U13C C49G | 0.896 |

| Variant | yeast fitness |
| --- | --- |
| U13C C49U | 1.01 |
| U13C A15G A65C | 0.583 |
| U13C A14C U64C A65C | ≤ 0.5 |
| U13C A37C | 0.713 |
| U13C A37G | 0.694 |
| U13C C55U A65U | ≤ 0.5 |
| U13C A20C A42U | 0.558 |
| U13A C33A A36U | 0.544 |
| U13C A43U A70C | 0.679 |
| U13C A36G C62U | 0.693 |
| U13A C30U U47A U59A C60U C62G | ≤ 0.5 |
| U13C C22U C27U A37C A57G | ≤ 0.5 |
| U13C G25A C31U | 0.749 |
| U13C G25C A40C | 0.667 |
| U13C A36C C55U G68C | ≤ 0.5 |
| U13A G23C | 0.57 |
| U13A G23A | 0.659 |
| U13C A42U | 0.923 |
| U13C A42C | 0.932 |
| U13C A14G C24G | ≤ 0.5 |
| U13C A40G G63A G67A | ≤ 0.5 |
| U13A U35A A40U G41A A42C | ≤ 0.5 |
| U13C A69C | 0.995 |
| U13A U35G | 0.688 |

| Variant | yeast fitness |
| --- | --- |
| U13A U35A | 0.561 |
| U13A G44C | 0.94 |
| U13C C34G C55A | ≤ 0.5 |
| U13C A43U C60G | 0.546 |
| U13C C24U | 1.01 |
| U13C C24A | 0.69 |
| U13C C31U G56C | ≤ 0.5 |
| U13A U32C A40C G67A | ≤ 0.5 |
| U13A U28A C30G C46U G56C C61G | ≤ 0.5 |
| U13A U19A | 0.828 |
| U13C A21G A42U A57U C62U | ≤ 0.5 |
| U13A C30U U47A U59A C60U C62G C66U | 0.55 |
| U13A C49A G63A | ≤ 0.5 |
| U13A U19C C24G G25A G39C A40C G51C | ≤ 0.5 |
| U13A G67U | 0.727 |
| U13A G67A | 0.9 |
| U13C C31U C62A G63A | ≤ 0.5 |
| U13A G38C | 0.619 |
| U13C A42G C61G | ≤ 0.5 |
| U13C A40G C62G | ≤ 0.5 |
| U13C G18A A69C | 0.719 |
| U13C A15U C46A A65C | ≤ 0.5 |
| U13C G25A A69U | 0.767 |

— the RNAGym collection of RNA variant scans (doi:10.1126/science.aae0568)
